The results in this text go back to article PMC9321596 (Chemmedchem, 2022).

Square brackets hold non-standard residues; d marks the D form. Peptide text beside a SMILES is read from it. * marks the point of attachment. Cbz = O=C(OCc1ccccc1)*; βAla = NCCC(=O)O

Assay [1] has as its target recombinant human 6His-tagged-Pin1 (Homo sapiens, UniProt Q13526). The experiment in a line: Direct-binding assay. The procedure, abridged:
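Label-free optical biosensor assay. His6-Pin1 was expressed in E. coli BL21(DE3), purified, and immobilised at 150 µg/mL in 20 mM sodium acetate pH 5.5 overnight at 4 °C. Equilibrated 4 h in PBS, 0.5% DMSO, pH 7.4, then baseline read. Peptides were serially diluted to twelve concentrations from 500 µM final and read over 1 h. KD came from last-baseline-to-maximum signal, mean ± S.D. of three independent experiments.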

Assay [2] has as its target NIMA interacting protein 1 (Pin1) (human) (UniProt Q13526). In words: Corning Epic label-free optical biosensor.
Assay [3] concerns the target parvulin-14 (Par14), also known as Pin4 (human) (UniProt Q9Y237). The experiment in a line: Corning Epic label-free optical biosensor.
Assay [4] deals with recombinant human 6His-tagged-Pin4 (Homo sapiens, UniProt Q9Y237). The experiment in a line: Direct-binding assay.
recombinant human 6His-tagged-Pin4, sequence (Q9Y237 whole entry): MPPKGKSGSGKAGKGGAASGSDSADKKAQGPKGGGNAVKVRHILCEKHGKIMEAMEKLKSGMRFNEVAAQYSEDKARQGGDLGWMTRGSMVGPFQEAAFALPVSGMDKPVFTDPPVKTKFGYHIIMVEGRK
Assay [5] has as its system cancer cell lines (A549, HCT116, MCF7, LNCaP). In words: MTT anti-proliferative assay, R8 peptides, cancer cell lines. It counts as cell-based, human. To be noted: 10 μM, after 24 h, effect persisted up to 48 h; all cancer cells tested. In a few lines: (§1)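 MTT viability. A549, HCT116, MCF7 and AC16 were grown in DMEM; LNCaP in RPMI 1640. Both media had 10% FBS, penicillin/streptomycin, amphotericin-B and 2 mM L-glutamine. Cells seeded at 3×10⁴/well, treated in triplicate at 10 µM for 24 and 48 h. MTT 0.5 mg/mL for 3 h, formazan dissolved in DMSO, absorbance read at 570 nm. Expressed as % of untreated control, mean ± S.D. of three independent experiments.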

A further assay deals with AC16 non-tumor cells. In words: MTT anti-proliferative assay, R8 peptides, AC16. The format is cell-based, human. To be noted: 10 μM, 24 h and 48 h. The procedure, abridged:
as §1

Assay [6] relates to HCT116 cells. The experiment in a line: MTT anti-proliferative assay, HCT116. It counts as cell-based, human. To be noted: 10 μM, 24 h. The procedure, abridged:
as §1

Assay [7] concerns HCT116 cells. The experiment in a line: Cell cycle analysis by flow cytometry. The format is cell-based, human. Particulars: 10 μM, 48 h. In a few lines:
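HCT116 cells plated at 2×10⁵ cells/mL in triplicate and treated at 10 µM for 48 h. Harvested in PBS, spun at 1200 rpm for 5 min, then resuspended in hypotonic buffer (1×PBS, 0.1% sodium citrate, 0.1% NP-40, RNase A, […]). Held 30 min at RT in the dark, then run on flow cytometry with SSC-A/FSC-A gating and PI-A intensity.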

parvulin-14 (Par14), also known as Pin4 (human), sequence (Q9Y237 whole entry): as above
recombinant human 6His-tagged-Pin1, sequence (Q13526 whole entry): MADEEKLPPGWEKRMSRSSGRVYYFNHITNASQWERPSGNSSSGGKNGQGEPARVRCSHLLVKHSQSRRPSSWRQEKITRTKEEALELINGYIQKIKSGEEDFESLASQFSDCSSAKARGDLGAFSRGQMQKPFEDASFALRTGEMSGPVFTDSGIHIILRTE
NIMA interacting protein 1 (Pin1) (human), sequence (Q13526 whole entry): as above

As to “Methyl N‐(acetyl‐L‐alanyl)‐O‐benzyl‐L‐seryl‐L‐prolyl‐L‐phenylalaninate [5 g]”, in assay [1], the “binding to Pin1 (in words)” value is on record as “very little or no binding affinity”. In assay [2], “Methyl acetyl-L-alanyl-L-lysyl-L-prolyl-L-phenylalaninate (5 j) (peptide)” registered a dissociation constant Kd of 22.4 µM.

Consider “Methyl acetyl‐L‐alanyl‐L‐lysyl‐D‐prolyl‐L‐phenylalaninate [5 p]”, for which the “binding to Pin1 (in words)” value in assay [1] is given as “abrogates the interaction”. The molecule “Methyl N2-(acetyl-L-alanyl)-Nω-((4-methoxy-2,3,6-trimethylphenyl)sulfonyl)-L-arginyl-L-prolyl-L-phenylalaninate (5 c) (peptide)” showed a Kd in assay [2] of 53.6 µM.

Take “Methyl N2-(acetyl-L-alanyl)-N6-((benzyloxy)carbonyl)-L-lysyl-L-prolyl-L-phenylalaninate (5 i) (peptide)”: the results for the dissociation constant (Kd) in assay [2] and in assay [3] were 70.2 µM and 28.2 µM, respectively.

As to “tert‐Butyl (S)‐4‐((S)‐2‐acetamidopropanamido)‐5‐((S)‐2‐(((R)‐1‐methoxy‐1‐oxo‐3‐phenylpropan‐2‐yl)carbamoyl)pyrrolidin‐1‐yl)‐5‐oxopentanoate [5 e]”, in assay [1], the “binding to Pin1 (in words)” value is “very little or no binding affinity”. Also, in assay [4], the “binding to Pin4 (in words)” value is reported as “micromolar range”.

As to `COC(=O)[C@H](Cc1ccccc1)NC(=O)[C@@H]1CCCN1C(=O)[C@H](CCCCNC(=O)OCc1ccccc1)NC(=O)[C@H](C)NC(=O)CCNC(=O)[C@H](CCCNC(=N)N)NC(=O)[C@H](CCCNC(=N)N)NC(=O)[C@H](CCCNC(=N)N)NC(=O)[C@H](CCCNC(=N)N)NC(=O)[C@H](CCCNC(=N)N)NC(=O)[C@H](CCCNC(=N)N)NC(=O)[C@H](CCCNC(=N)N)NC(=O)[C@@H](N)CCCNC(=N)N` [R8–5 i] (H-RRRRRRRR[βAla]AK(Cbz)PF-OMe; N-terminus assumed), the “binding to Pin1 (in words)” value in assay [1] is given as “does not reach saturation”. In addition, the “reduction of cell proliferation” value is reported as 50–60% in assay [5] and roughly 60% in the assay on HCT116 cells [6]. The anti-proliferative activity entry with AC16 non-tumor cells was “less than 20%”. Also, in the assay on HCT116 cells [7], the “cells within G1 phase” value was 66.4%. As to `COC(=O)[C@H](Cc1ccccc1)NC(=O)[C@@H]1CCCN1C(=O)[C@H](Cc1c[nH]cn1)NC(=O)[C@H](C)NC(=O)CCNC(=O)[C@H](CCCNC(=N)N)NC(=O)[C@H](CCCNC(=N)N)NC(=O)[C@H](CCCNC(=N)N)NC(=O)[C@H](CCCNC(=N)N)NC(=O)[C@H](CCCNC(=N)N)NC(=O)[C@H](CCCNC(=N)N)NC(=O)[C@H](CCCNC(=N)N)NC(=O)[C@@H](N)CCCNC(=N)N` [R8–5 k] (H-RRRRRRRR[βAla]AHPF-OMe; N-terminus assumed), the “reduction of cell proliferation” value in assay [5] was 50–60%; in the assay with HCT116 cells [6] it was roughly 60%. Moreover, the anti-proliferative activity entry with AC16 non-tumor cells is “less than 20%”. Also, the “cells within G1 phase” value in the assay with HCT116 cells [7] is on record as 61.2%.

For `COC(=O)[C@H](Cc1ccccc1)NC(=O)[C@@H]1CCCN1C(=O)[C@H](CCCNC(=N)NS(=O)(=O)c1c(C)cc(OC)c(C)c1C)NC(=O)[C@H](C)NC(C)=O` [5 c, Methyl N^2‐(acetyl‐L‐alanyl)‐N^ω‐((4‐methoxy‐2,3,6‐trimethylphenyl)sulfonyl)‐L‐arginyl‐L‐prolyl‐L‐phenylalaninate], the “binding to Pin1 (in words)” value in assay [1] is given as “very little or no binding affinity”.

B1: Methyl acetyl-L-alanyl-L-valyl-L-prolyl-L-phenylalaninate (5 b) (peptide)
peptide: Ac-AVPF-OMe
SMILES: COC(=O)[C@H](Cc1ccccc1)NC(=O)[C@@H]1CCCN1C(=O)[C@@H](NC(=O)[C@H](C)NC(C)=O)C(C)C
As for B1, the Kd in assay [2] was found to be 6.11 µM.

B2: Methyl acetyl-L-alanyl-L-methionyl-L-prolyl-L-phenylalaninate (5 l) (peptide)
peptide: Ac-AMPF-OMe
SMILES: COC(=O)[C@H](Cc1ccccc1)NC(=O)[C@@H]1CCCN1C(=O)[C@H](CCSC)NC(=O)[C@H](C)NC(C)=O
The molecule B2 returned an equilibrium dissociation constant (Kd) in assay [2] of 14.1 µM.

B3: Methyl acetyl-L-alanyl-L-seryl-L-prolyl-L-phenylalaninate (5 h) (peptide)
peptide: Ac-ASPF-OMe
SMILES: COC(=O)[C@H](Cc1ccccc1)NC(=O)[C@@H]1CCCN1C(=O)[C@H](CO)NC(=O)[C@H](C)NC(C)=O
Take B3: in assay [2], the dissociation constant Kd was determined as 4.5 µM.

B4: Methyl acetyl-L-alanyl-L-glutaminyl-L-prolyl-L-phenylalaninate (5 m) (peptide)
peptide: Ac-AQPF-OMe
SMILES: COC(=O)[C@H](Cc1ccccc1)NC(=O)[C@@H]1CCCN1C(=O)[C@H](CCC(N)=O)NC(=O)[C@H](C)NC(C)=O
With B4, the Kd in assay [2] is 62.5 µM. On the same count and under the same terms, the value for Ac-ARPF-OMe [Methyl acetyl-L-alanyl-L-arginyl-L-prolyl-L-phenylalaninate (5 d)] was 30.5 µM.

B5: Methyl acetyl-L-alanyl-L-histidyl-L-prolyl-L-phenylalaninate (5 k) (peptide)
peptide: Ac-AHPF-OMe
SMILES: COC(=O)[C@H](Cc1ccccc1)NC(=O)[C@@H]1CCCN1C(=O)[C@H](Cc1c[nH]cn1)NC(=O)[C@H](C)NC(C)=O
Consider B5, for which, in assay [3], the Kd came to 5.7 µM. For Ac-AGPF-OMe (SMILES COC(=O)[C@H](Cc1ccccc1)NC(=O)[C@@H]1CCCN1C(=O)CNC(=O)[C@H](C)NC(C)=O) [Methyl acetyl-L-alanylglycyl-L-prolyl-L-phenylalaninate (5 a)], the Kd in assay [2] was 6.09 µM. For the molecule Ac-[dA]EPF-OMe, the Kd in assay [3] stood at 18.6 µM.
